Measured values reported in article PMC4010123 (Neuron, 2014).
“Also recorded” adds a separate entry of the source.

How the values were obtained:
[1] = tested on: Ser1116 of NR2B phosphorylated by Cdk5; test: P-S1116 NR2B in acute hippocampal slices; type: cell-based, mouse
[2] = tested on: Thr75 DARPP-32 (Cdk5 substrate); test: phospho-Thr75 DARPP-32 in acute brain slices; type: cell-based, mouse; details: acute striatal slices, NR2B siP (Figure S3C and D)
Procedure, shortened: (§1)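 Acute mouse striatal slices were treated in Mg2+-free Krebs buffer with polyarginine (R7)-tagged test peptide (0–100 μM, 0–180 min). Lysates were prepared with protease and phosphatase inhibitors and immunoblotted. For NR2B, P-S1116 was expressed as the P-S1116/total NR2B ratio; for DARPP-32, phospho-Thr75 was probed with total DARPP-32.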

[3] = tested on: GFP-NR2B; test: Cell surface GFP-NR2B in dendrites of cultured hippocampal neurons; type: cell-based, rat; details: NR2B siP 2 μM, 30 min, vs control peptide (S1116A); n = 49–64 cells
[4] = tested on: NR2B; test: Cell surface biotinylation of NR2B in hippocampal slices; type: cell-based, mouse; details: n = 4
[5] = tested on: NR2B-Cdk5 interaction; test: Pull-down of Cdk5 by recombinant GST-tagged NR2B in vitro; type: binding; details: n = 3
[6] = tested on: Cdk5 (substrate recombinant NR2B, Ser1116); test: In vitro phosphorylation of Ser1116 NR2B by Cdk5; type: biochemical; details: immunoblot
[7] = tested on: Cdk5 (substrate inhibitor-1); test: In vitro phosphorylation of inhibitor-1 by Cdk5; type: biochemical; details: Figure S3A
[8] = tested on: Ser1116 of NR2B phosphorylated by Cdk5; test: P-S1116 NR2B in acute striatal slices; type: cell-based; details: acute mouse striatal slices, NR2B siP (Figure S3C and D)
Procedure, shortened: as §1

[9] = tested on: Cdk5-NR2B protein-protein interaction; test: Co-immunoprecipitation of Cdk5 and NR2B from hippocampal slices; type: cell-based, mouse; details: 4 pooled slices per sample
Procedure, shortened: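 Acute mouse hippocampal slices were treated in Mg2+-free Krebs buffer with test peptide, scrambled peptide or Cdk5 inhibitor. Four slices were pooled per sample for NR2B–Cdk5 co-immunoprecipitation and immunoblotting, with Cdk5 input shown.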

[10] = tested on: NR2B or Cdk5; test: NR2B and Cdk5 expression levels in hippocampal slices; type: cell-based, mouse; details: NR2B siP
Procedure, shortened: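 Mouse hippocampal slices treated in Mg2+-free Krebs buffer with the test peptide (0–100 μM, 0–180 min) or a scrambled control peptide. NR2B–Cdk5 association was assessed by co-immunoprecipitation using 4 pooled slices per sample. NR2B and Cdk5 levels were immunoblotted, with loading shown.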

[11] = tested on: NMDAR/AMPAR EPSC; test: NMDA/AMPA EPSC ratio in cortical slices; type: cell-based; details: cortical slices (pyramidal neurons), NR2B siP vs scrambled control; n = 12–16
[12] = tested on: NR2B component of NMDAR EPSC; test: Ifenprodil-sensitive NR2B component of NMDAR EPSC in slices; type: cell-based; details: slices incubated with NR2B siP vs scramble control; n = 6–7
[13] = tested on: hippocampal CA3-CA1 pathway (fEPSP); test: Extracellular field recordings, CA3-CA1 fEPSP slope in hippocampal slices; type: cell-based, mouse; details: for fEPSP slope, effect of NR2B siP in presence of Ro 25–6981: Ro 25–6981 3 μM, added 10 min before Pen siP (2 μM, 30 min)
Procedure, shortened: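 Hippocampal slices were used; wild-type slices came from 3-month-old C57BL/6 mice. CA1 fEPSPs were evoked by bipolar Schaffer collateral stimulation (0.1 ms pulses at 0.033 Hz) at the intensity giving 50% of maximal slope. After a stable baseline, Pen-tagged test or control peptide was perfused for 30 min. Where used, Ro 25–6981 (3 μM) perfusion began 10 min before peptide. Read-out: percent change from baseline fEPSP slope.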

[14] = tested on: Ser1116 of NR2B; test: P-S1116 in siP-infused hippocampal area CA1; type: in vivo; details: rat CA1, NR2B siP vs scramble control; n = 4
Procedure, shortened: (§2)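 Sprague-Dawley rats received continuous bilateral dorsal hippocampal infusion of test or scrambled peptide by osmotic pump. Epifluorescent CA1 tissue punches were immunoblotted, with protease and phosphatase inhibitors present. P-S1116 was expressed as the P-S1116/total NR2B ratio. Cell surface NR2B was measured from 4 pooled punches per condition.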

[15] = tested on: NR2B; test: NR2B cell surface expression in siP-infused hippocampal area CA1; type: in vivo; details: rat CA1, NR2B siP vs scramble control; 4 pooled tissue punches
Procedure, shortened: as §2

[16] = tested on: Sprague-Dawley rats; test: Fear conditioning in rats, chronic infusion into dorsal hippocampus; type: in vivo, rat; details: for conditioned fear response at 96 h: extinction trial, both groups (siP and scrambled) (Figure S4E)
Procedure, shortened: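 Two-month-old Sprague-Dawley rats received continuous bilateral dorsal hippocampal infusion by mini-osmotic pump, starting 24 h before training. Training: 2 min exploration, then a 30 s tone (90 dB, 10 kHz) co-terminating with a foot shock (2 s, 0.7 mA); 2 min more in the box. Context tests: 5 min at 24, 48, 72 and 96 h. Tone recall at 27 h in a novel vanilla context (3 min, then 3 min tone). Freezing was time-sampled every 5 s, blind. After extinction and pump expiry, rats were retrained (0.7 mA) and context-tested 24 h later.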

[17] = tested on: rats; test: Nociception, pain threshold and motor reflexes; type: in vivo, rat; details: chronic infusion (Figure S4B and C)
Procedure, shortened: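 Rats received continuous bilateral infusion of the test peptide or a scrambled control into dorsal hippocampus by mini-osmotic pump, starting 24 h before fear conditioning. Nociception was scored as the foot-shock threshold that elicits flinching, jumping and vocalizing in the conditioning box; a tail flick test was also used. Scoring was blind. Data are mean ± SEM.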

[18] = tested on: mice; test: Fear conditioning in mice, acute infusion into dorsal hippocampus; type: in vivo, mouse
[19] = tested on: Ser1116 of NR2B; test: P-S1116 NR2B in CA1 after siP infusion and fear conditioning; type: in vivo; details: NR2B siP infusion (Figure S5A)
Procedure, shortened: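 Test peptide or control peptide was infused into dorsal hippocampus before fear conditioning. Animals were killed 1 h after training, and CA1 lysates were prepared with protease and phosphatase inhibitors. P-S1116 and total NR2B were measured by quantitative immunoblot and reported as the P-S1116/total NR2B ratio. Data are mean ± SEM.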

[20] = tested on: NR2B; details: infusion into dorsal hippocampus; ref Zhang et al., 2008; cited from earlier work
[21] = tested on: NMDAR / NR2B component of NMDAR-EPSC; test: Whole-cell voltage-clamp NMDAR-EPSC, CA1 pyramidal neurons in hippocampal slices; type: cell-based, mouse
Procedure, shortened: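 Acute mouse hippocampal slices were pretreated with vehicle or Cdk5 inhibitor. Whole-cell voltage-clamp recordings of synaptically evoked NMDAR-EPSCs were made from CA1 pyramidal neurons, first without and then with the NR2B blocker ifenprodil. The ifenprodil-sensitive part was taken as the NR2B component; decay kinetics were also measured.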

[22] = tested on: total NR2B; test: Total NR2B levels in hippocampal slices; type: cell-based, mouse; details: acute hippocampal slices, NMDA 50 or 100 μM, 15 min
Procedure, shortened: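 Acute mouse hippocampal slices were exposed to NMDA (50 or 100 μM, 15 min) in Mg2+-free Krebs buffer. Lysates were prepared with protease and phosphatase inhibitors and immunoblotted for total NR2B.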

[23] = slices from Cdk5 cKO mice, NR2B siP 2 μM, 30 min, n = 3

Molecule: C=C1[C@@H](O)[C@@H]2O[C@]3(CC[C@H](/C=C/[C@@H](C)[C@@H]4CC(C)=C[C@@]5(O[C@H](C[C@@](C)(O)C(=O)O)CC[C@H]5O)O4)O3)CC[C@H]2O[C@@H]1[C@@H](O)C[C@H](C)[C@H]1O[C@@]2(CCCCO2)CC[C@H]1C [okadaic acid]
- ability of NMDA to reduce P-S1116 in presence of okadaic acid ([1]; hippocampal slices, PP2A/PP1 inhibitor okadaic acid + NMDA (Figure S2C)): attenuated

Molecule: RRPPRSPDHKRYFRDKE [NR2B siP]
- phosphorylation state of Thr75 DARPP-32 [2]: no effect
- cell surface GFP-NR2B levels, increase, siP [3]: 1.5 fold
- NR2B cell surface levels, increase, siP ([4]; NR2B siP 1 h, 100 μM): 3.3 fold
- NR2B cell surface levels ([4]; NR2B siP or Scramble 1 h, 100 μM, or CP681301 1 h, 50 μM): increased
- block of pull-down of Cdk5 by GST-tagged NR2B [5]: most potently blocked the pull-down of Cdk5; also recorded: dose-dependently disrupts NR2B-Cdk5 binding in vitro
- in vitro phosphorylation of Ser1116 NR2B by Cdk5 [6]: dose-dependently inhibits
- in vitro phosphorylation of inhibitor-1 [7]: did not inhibit
- P-S1116 in striatal slices [8]: time-dependently reduced P-S1116
- Cdk5-NR2B co-immunoprecipitation / interaction [9]: disrupts NR2B-Cdk5 interaction; also recorded: effectively blocked subsequent co-immunoprecipitation of Cdk5 and NR2B
- levels of NR2B or Cdk5 expression [10]: did not alter levels of NR2B or Cdk5 expression
- NMDA/AMPA EPSC ratio, increase [11]: 1.8 fold
- ifenprodil-sensitive NR2B component of NMDAR EPSC, increase [12]: 1.5 fold
- fEPSP slope, effect of NR2B siP in presence of Ro 25–6981 ([13]; n = 3): did not show a significant effect
- fEPSP slope, steady state after washout, relative to control treated slices ([13]; hippocampal slices, after washout of NR2B siP (Pen siP), vs control peptide): 1.6 fold
- fEPSP slope in Cdk5 cKO, effect [13, 23]: almost absent in Cdk5 cKO mice
- fEPSP slope in Cdk5 cKO, increase [13, 23]: 1.2 fold
- P-S1116 in infused region [14]: reduces P-S1116
- NR2B cell surface expression [15]: increases NR2B cell surface expression
- contextual memory enhancement during extinction trials ([16]; rats, 48 and 72 h after initial training (Figure S4D and E)): contextual memory enhancement persisted
- tone-induced freezing ([16]; rats, chronic infusion, 27 h after conditioning): no effect
- conditioned fear response at 96 h ([16]; rats): extinguished by 96 h for both groups
- contextual fear memory 24 h after re-training ([16]; rats, re-trained after extinction and expiration of pump (Figure S4F)): increased
- contextual fear memory ([16]; two-month-old rats, chronic infusion, n = 20): improved contextual fear memory
- nociception, pain threshold, or motor reflexes [17]: neither NR2B siP, nor scrambled control affected nociception, pain threshold, or motor reflexes
- freezing levels in context test, acute compared with chronic infusion ([18]; 3 month-old mice, acute infusion): comparable to the levels observed with chronic infusion
- freezing in the tone test ([18]; 3 month-old mice, acute infusion 90 min prior to conditioning, n = 6–10): not freezing to tone; also recorded: did not reveal any significant changes
- contextual fear memory, increase, aged mice ([18]; 14 month-old mice, acute infusion 90 min prior to training, vs control peptide or non-infused cannulated controls (Figure S5B)): 1.7 fold
- P-S1116 NR2B in CA1 one hour post-training [19]: decreased P-S1116 NR2B in CA1 one hour post-training

Molecule: C[C@@H](CN1CCC(Cc2ccccc2)CC1)[C@@H](O)c1ccc(O)cc1 [Ro25–6981]
- fEPSP slope, effect of NR2B siP in presence of Ro 25–6981 ([13]; n = 3): blocked
- contextual fear learning [20]: impair contextual fear learning
- locomotor or anxiety-related behavior [20]: but not locomotor or anxiety-related behavior

Molecule: CC(C(O)c1ccc(O)cc1)N1CCC(Cc2ccccc2)CC1 (stereo not shown) [ifenprodil]
- reduction of NMDAR-EPSC by ifenprodil in control slices ([21]; controls (vehicle), n = 6–7): 20%
- reduction of NMDAR-EPSC by ifenprodil in CP681301-treated slices ([21]; slices treated with CP681301, n = 6–7): 33%
- contextual fear learning [20]: impair contextual fear learning
- locomotor or anxiety-related behavior [20]: but not locomotor or anxiety-related behavior

Molecule: RRRSYFHKEDRPPRDK [scrambled, reference compound]
- in vitro phosphorylation of Ser1116 NR2B by Cdk5 [6]: did not attenuate Ser1116 phosphorylation in vitro
- in vitro phosphorylation of Ser1116 NR2B by Cdk5 ([6]; listed as scramble): no effect
- Cdk5-NR2B co-immunoprecipitation / interaction [9]: did not affect Cdk5-NR2B interactions
- conditioned fear response at 96 h ([16]; rats): extinguished by 96 h for both groups
- nociception, pain threshold, or motor reflexes [17]: neither NR2B siP, nor scrambled control affected nociception, pain threshold, or motor reflexes

Molecule: CN[C@H](CC(=O)O)C(=O)O [NMDA, N-methyl-D-aspartate]
- P-S1116 normalized to total NR2B ([1]; acute hippocampal slices, NMDA 50 or 100 μM, 15 min, n = 4): dose-dependently attenuated P-S1116
- total NR2B levels [22]: reduced total NR2B levels
